The results in this text go back to ChEMBL document CHEMBL3734702, “Design of Specific Serine Protease Inhibitors Based on a Versatile Peptide Scaffold: Conversion of a Urokinase Inhibitor to a Plasma Kallikrein Inhibitor” (J Med Chem, 2015).

pKi: −log10 of the molar value. Where a SMILES comes first, the peptide text is derived from it. Bridges are numbered along the chain shown (N, C = ends). [ ]: non-standard residue; d: D form. Ala(1-amidino-4-piperidyl) = N=C(N)N1CCC(C[C@H](N)C(=O)O)CC1

Assay [1] deals with Vitamin K-dependent protein C (Homo sapiens, UniProt P04070). Briefly: Inhibition of human activated protein C after 15 mins using H-D-Ile-Pro-Arg-p-nitroanilide as substrate. An outline of the steps:
(§1)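 Chromogenic substrate was added at about its KM; for KLK1 this was S-2251. Initial velocities were monitored at 405 nm.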

Assay [2] has as its target T1, Suppressor of tumorigenicity 14 protein (Homo sapiens, UniProt Q9Y5Y6).
T1 sequence (Q9Y5Y6 whole entry): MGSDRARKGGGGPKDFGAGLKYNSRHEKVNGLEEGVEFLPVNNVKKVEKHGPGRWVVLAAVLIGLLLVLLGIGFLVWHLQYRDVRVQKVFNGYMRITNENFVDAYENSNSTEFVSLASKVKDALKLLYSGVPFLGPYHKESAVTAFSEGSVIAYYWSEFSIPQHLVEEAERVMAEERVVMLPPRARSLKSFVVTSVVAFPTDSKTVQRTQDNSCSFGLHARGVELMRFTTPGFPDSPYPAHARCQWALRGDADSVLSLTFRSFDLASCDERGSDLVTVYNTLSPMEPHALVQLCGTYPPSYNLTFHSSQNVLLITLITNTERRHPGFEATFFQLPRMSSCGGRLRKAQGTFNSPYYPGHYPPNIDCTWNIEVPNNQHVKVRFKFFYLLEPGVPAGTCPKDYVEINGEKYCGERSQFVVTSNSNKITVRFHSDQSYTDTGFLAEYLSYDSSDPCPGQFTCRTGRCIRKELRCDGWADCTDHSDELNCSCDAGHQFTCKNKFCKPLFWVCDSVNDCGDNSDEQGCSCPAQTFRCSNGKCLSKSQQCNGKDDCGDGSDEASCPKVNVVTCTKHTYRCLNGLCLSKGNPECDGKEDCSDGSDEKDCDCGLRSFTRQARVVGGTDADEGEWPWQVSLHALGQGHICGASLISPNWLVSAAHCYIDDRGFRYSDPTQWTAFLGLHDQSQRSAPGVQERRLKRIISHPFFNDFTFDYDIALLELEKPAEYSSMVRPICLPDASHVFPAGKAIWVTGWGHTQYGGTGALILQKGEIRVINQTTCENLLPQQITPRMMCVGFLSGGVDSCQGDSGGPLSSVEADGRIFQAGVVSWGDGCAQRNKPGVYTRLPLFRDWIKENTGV
Briefly: Inhibition of human matriptase after 15 mins using H-D-Ile-Pro-Arg-p-nitroanilide as substrate.

For assay [3], the target named is Prothrombin (Homo sapiens, UniProt P00734). Briefly: Inhibition of human thrombin after 15 mins using H-D-Ile-Pro-Arg-p-nitroanilide as substrate. In outline: as §1
Assay [4] concerns the target Prothrombin (Mus musculus, UniProt P19221). As to the kind of experiment: Inhibition of mouse thrombin after 15 mins using H-D-Ile-Pro-Arg-p-nitroanilide as substrate. In outline:
as §1

Assay [5] deals with Tissue-type plasminogen activator (Homo sapiens, UniProt P00750). As to the kind of experiment: Inhibition of human tPAn after 15 mins using H-D-Ile-Pro-Arg-p-nitroanilide as substrate. In outline:
as §1

The target in assay [6] is Tissue-type plasminogen activator (Mus musculus, UniProt P11214). As to the kind of experiment: Inhibition of mouse tPA after 15 mins using Z-D-Arg-Gly-Arg-p-nitroanilide as substrate. An outline of the steps: as §1
Tissue-type plasminogen activator (Mus musculus, UniProt P11214), sequence (P11214 whole entry): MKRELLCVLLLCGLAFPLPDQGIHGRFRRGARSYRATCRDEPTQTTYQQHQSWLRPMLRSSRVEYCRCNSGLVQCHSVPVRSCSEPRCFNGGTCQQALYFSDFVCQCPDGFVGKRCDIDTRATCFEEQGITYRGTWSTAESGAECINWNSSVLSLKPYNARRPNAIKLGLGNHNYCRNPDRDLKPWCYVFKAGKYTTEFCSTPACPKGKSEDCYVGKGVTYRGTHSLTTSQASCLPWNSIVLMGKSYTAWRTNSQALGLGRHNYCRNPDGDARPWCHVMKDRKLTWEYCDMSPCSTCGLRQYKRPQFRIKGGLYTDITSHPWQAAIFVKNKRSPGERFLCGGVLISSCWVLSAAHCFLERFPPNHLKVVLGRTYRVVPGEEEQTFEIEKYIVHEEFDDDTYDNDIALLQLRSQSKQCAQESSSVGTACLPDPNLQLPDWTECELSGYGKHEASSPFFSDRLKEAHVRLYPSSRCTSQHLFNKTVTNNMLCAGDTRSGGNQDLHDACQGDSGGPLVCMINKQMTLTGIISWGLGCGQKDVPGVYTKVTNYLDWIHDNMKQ
Assay [7] concerns the target Urokinase-type plasminogen activator (Mus musculus) (UniProt P06869). Briefly: Binding affinity to mouse uPA.
Assay [8] has as its target T2, Urokinase-type plasminogen activator (Homo sapiens, UniProt P00749). Briefly: Binding affinity to human uPA.
Assay [9] concerns the target Plasma kallikrein (Homo sapiens, UniProt P03952). As to the kind of experiment: Inhibition of human plasma kallikrein for 15 mins using H-D-Pro-Phe-Arg-p-nitroanilide as substrate. The assay is classed as cell-free.
Assay [10] addresses Plasma kallikrein (Mus musculus, UniProt P26262). As to the kind of experiment: Inhibition of mouse plasma kallikrein for 15 mins using H-D-Pro-Phe-Arg-p-nitroanilide as substrate. The assay is classed as cell-free. In outline: as §1
The target in assay [11] is T2, Urokinase-type plasminogen activator. Briefly: Inhibition of human uPA for 15 mins using pyro-Glu-Gly-Arg-p-nitroanilide as substrate.
Assay [12] concerns the target Urokinase-type plasminogen activator (Mus musculus, UniProt P06869). Briefly: Inhibition of mouse uPA for 15 mins using pyro-Glu-Gly-Arg-p-nitroanilide as substrate.
The target in a further assay is T3, Serine protease 1 (Bos taurus, UniProt P00760).
T3 sequence (P00760 whole entry): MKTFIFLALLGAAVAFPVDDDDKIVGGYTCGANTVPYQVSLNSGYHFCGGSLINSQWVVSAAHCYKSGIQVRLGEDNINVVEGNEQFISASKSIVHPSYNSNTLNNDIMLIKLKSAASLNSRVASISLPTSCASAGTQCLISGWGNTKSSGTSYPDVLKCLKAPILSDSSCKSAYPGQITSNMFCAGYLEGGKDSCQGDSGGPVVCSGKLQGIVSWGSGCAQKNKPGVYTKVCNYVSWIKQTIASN
Briefly: Inhibition of bovine beta-trypsin after 15 mins using Bz-Ile-Glu(g-OR)-Gly-Arg-p-nitroanilide as substrate. In outline: as §1

Assay [13] concerns the target Plasminogen (Homo sapiens, UniProt P00747). As to the kind of experiment: Inhibition of human plasmin after 15 mins using H-D-Ile-Pro-Arg-p-nitroanilide as substrate. An outline of the steps:
as §1

The target in assay [14] is Plasminogen (Mus musculus, UniProt P20918). Briefly: Inhibition of mouse plasmin after 15 mins using H-D-Ile-Pro-Arg-p-nitroanilide as substrate. In outline:
as §1

The next assay addresses Coagulation factor XI (Homo sapiens, UniProt P03951). Briefly: Inhibition of human coagulation factor 11a after 15 mins.
A further assay addresses Kallikrein-1 (Homo sapiens, UniProt P06870). As to the kind of experiment: Inhibition of human KLK1 after 15 mins using Val-Leu-Lys-p-nitroanilide as substrate. An outline of the steps:
as §1

Vitamin K-dependent protein C, sequence (P04070 43-197 limits assumed): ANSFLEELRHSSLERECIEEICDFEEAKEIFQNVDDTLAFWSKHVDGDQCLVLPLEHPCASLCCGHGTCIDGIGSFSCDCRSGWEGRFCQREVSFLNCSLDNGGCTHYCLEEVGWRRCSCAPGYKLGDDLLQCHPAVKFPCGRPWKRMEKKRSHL
Vitamin K-dependent protein C, sequence (P04070 212-461 limits assumed): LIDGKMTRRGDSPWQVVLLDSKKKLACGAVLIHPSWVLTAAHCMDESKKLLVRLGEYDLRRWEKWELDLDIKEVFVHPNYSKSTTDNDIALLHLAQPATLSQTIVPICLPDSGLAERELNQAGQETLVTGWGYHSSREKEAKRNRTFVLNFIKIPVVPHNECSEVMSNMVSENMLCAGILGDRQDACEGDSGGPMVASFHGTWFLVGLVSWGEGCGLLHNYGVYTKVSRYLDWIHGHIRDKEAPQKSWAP
Tissue-type plasminogen activator (Homo sapiens, UniProt P00750), sequence (P00750 whole entry): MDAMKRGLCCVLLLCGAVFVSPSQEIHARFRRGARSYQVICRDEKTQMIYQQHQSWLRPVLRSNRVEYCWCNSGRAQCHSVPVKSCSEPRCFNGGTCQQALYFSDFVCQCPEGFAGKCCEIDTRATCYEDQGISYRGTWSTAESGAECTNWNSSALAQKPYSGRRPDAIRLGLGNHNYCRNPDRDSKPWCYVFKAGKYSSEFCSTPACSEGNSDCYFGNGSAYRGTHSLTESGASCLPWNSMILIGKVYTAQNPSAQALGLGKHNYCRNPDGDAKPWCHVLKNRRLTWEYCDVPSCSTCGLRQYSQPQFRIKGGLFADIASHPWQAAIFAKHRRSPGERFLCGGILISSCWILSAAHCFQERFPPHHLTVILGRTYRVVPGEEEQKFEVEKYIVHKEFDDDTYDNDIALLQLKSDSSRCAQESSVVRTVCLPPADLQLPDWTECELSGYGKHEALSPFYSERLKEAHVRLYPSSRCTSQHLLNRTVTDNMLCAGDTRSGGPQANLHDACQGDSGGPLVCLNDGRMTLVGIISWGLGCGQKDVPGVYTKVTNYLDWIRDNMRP
Urokinase-type plasminogen activator (Mus musculus), sequence (P06869 21-178 limits assumed): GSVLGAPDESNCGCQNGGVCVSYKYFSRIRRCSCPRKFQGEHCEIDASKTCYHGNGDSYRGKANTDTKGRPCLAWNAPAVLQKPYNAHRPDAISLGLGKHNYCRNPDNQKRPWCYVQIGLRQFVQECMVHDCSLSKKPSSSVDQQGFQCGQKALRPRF
Urokinase-type plasminogen activator (Mus musculus), sequence (P06869 180-433 limits assumed): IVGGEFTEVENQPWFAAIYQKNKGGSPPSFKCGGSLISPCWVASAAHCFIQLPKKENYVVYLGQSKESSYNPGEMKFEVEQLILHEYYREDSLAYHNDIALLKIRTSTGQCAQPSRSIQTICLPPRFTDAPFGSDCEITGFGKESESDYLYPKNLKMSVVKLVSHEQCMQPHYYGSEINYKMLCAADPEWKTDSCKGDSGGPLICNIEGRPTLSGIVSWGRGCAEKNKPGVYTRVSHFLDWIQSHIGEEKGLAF
Urokinase-type plasminogen activator (Mus musculus, UniProt P06869), sequence (P06869 21-178 limits assumed): as the sequence (P06869 21-178 limits assumed) above
Urokinase-type plasminogen activator (Mus musculus, UniProt P06869), sequence (P06869 180-433 limits assumed): as the sequence (P06869 180-433 limits assumed) above
Plasminogen (Homo sapiens, UniProt P00747), sequence (P00747 97-580 limits assumed): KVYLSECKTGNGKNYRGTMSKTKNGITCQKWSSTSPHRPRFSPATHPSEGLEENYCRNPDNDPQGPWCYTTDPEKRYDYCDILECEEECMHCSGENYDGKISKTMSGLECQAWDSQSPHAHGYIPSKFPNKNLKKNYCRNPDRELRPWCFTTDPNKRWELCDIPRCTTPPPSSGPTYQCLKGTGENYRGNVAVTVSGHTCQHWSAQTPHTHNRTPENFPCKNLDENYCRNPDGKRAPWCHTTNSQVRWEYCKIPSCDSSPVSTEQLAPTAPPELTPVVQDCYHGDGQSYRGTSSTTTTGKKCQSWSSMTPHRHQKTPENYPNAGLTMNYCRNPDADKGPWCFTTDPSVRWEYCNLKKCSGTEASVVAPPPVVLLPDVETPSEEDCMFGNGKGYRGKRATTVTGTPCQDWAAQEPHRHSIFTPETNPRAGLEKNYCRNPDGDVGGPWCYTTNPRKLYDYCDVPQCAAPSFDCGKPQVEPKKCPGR
Plasminogen (Homo sapiens, UniProt P00747), sequence (P00747 581-810 limits assumed): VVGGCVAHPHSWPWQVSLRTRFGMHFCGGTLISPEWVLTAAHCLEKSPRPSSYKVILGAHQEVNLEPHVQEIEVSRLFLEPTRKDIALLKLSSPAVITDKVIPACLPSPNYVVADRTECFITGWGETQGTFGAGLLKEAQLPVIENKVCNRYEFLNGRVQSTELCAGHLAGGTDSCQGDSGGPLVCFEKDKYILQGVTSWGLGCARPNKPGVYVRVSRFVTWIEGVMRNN
Coagulation factor XI, sequence (P03951 19-387 limits assumed): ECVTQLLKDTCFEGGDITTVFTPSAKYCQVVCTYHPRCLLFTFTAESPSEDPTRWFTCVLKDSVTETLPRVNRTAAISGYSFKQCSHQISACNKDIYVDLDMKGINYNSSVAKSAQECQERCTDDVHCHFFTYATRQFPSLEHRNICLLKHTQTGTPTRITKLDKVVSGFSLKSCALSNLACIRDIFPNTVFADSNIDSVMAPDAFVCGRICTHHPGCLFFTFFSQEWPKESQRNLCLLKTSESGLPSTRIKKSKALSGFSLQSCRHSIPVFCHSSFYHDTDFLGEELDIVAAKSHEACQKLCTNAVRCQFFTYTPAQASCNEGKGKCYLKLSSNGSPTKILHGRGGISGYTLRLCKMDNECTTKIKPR
Coagulation factor XI, sequence (P03951 388-625 limits assumed): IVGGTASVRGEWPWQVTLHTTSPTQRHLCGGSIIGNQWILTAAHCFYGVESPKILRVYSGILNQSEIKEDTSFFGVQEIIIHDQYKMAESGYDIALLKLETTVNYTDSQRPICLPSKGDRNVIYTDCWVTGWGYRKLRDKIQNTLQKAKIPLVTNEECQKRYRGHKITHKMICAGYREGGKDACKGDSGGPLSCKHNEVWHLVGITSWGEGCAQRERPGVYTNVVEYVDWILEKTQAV
Plasma kallikrein (Mus musculus, UniProt P26262), sequence (P26262 20-390 limits assumed): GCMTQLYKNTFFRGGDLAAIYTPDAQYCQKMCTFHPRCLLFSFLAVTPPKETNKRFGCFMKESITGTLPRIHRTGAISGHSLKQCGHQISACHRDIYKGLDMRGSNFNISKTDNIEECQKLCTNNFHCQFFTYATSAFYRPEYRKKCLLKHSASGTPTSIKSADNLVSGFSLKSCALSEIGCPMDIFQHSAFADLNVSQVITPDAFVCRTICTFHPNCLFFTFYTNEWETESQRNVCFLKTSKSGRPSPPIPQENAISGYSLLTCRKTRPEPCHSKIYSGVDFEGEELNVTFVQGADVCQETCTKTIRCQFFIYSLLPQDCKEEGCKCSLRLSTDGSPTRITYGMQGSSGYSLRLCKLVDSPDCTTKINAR
Plasma kallikrein (Mus musculus, UniProt P26262), sequence (P26262 391-638 limits assumed): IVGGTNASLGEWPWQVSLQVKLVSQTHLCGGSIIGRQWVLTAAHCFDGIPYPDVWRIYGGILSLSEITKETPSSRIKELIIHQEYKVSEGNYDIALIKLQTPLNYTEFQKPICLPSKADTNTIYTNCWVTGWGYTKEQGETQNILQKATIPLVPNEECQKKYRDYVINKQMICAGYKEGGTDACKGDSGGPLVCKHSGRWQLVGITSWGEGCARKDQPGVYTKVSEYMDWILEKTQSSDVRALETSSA
Kallikrein-1, sequence (P06870 whole entry): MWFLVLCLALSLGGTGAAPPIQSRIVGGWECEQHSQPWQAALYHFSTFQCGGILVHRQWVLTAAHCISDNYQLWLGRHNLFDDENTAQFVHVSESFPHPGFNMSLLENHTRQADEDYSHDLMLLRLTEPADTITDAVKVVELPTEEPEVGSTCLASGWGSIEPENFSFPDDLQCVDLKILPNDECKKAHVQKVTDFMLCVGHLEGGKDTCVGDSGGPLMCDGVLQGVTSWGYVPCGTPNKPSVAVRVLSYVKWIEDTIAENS

The term pKi denotes the Ki on a negative log10 scale, so that one unit is a factor of ten. A higher pKi goes with a low Ki. In the case of `CC(C)C[C@@H]1NC(=O)[C@H](C)NC(=O)[C@H](CC2CCN(C(=N)N)CC2)NC(=O)[C@H](Cc2ccccc2)NC(=O)[C@H](CCCNC(=N)N)NC(=O)[C@H](C)NC(=O)[C@@H]2CCCN2C(=O)[C@@H](N)CSSC[C@@H](C(=O)O)NC(=O)[C@H](Cc2ccccc2)NC1=O` (H-CPARF[Ala(1-amidino-4-piperidyl)]ALFC-OH; disulfide 1-10), the pKi (in [1]; in assay [2]; at Prothrombin [3]; at Prothrombin [4]; in assay [5]; in [6]) was below 3.00 throughout.
Turning to `CC(C)C[C@@H]1NC(=O)[C@H](C)NC(=O)[C@H](CC2CCN(C(=N)N)CC2)NC(=O)[C@H](Cc2ccccc2)NC(=O)[C@H](CCCNC(=N)N)NC(=O)[C@H](C)NC(=O)[C@@H]2CCCN2C(=O)[C@@H](N)CSSC[C@@H](C(=O)O)NC(=O)[C@H](Cc2c[nH]c3ccccc23)NC1=O` (H-CPARF[Ala(1-amidino-4-piperidyl)]ALWC-OH; disulfide 1-10), the negative logarithm of the Ki (pKi) (in assay [1]; in assay [2]; on Prothrombin [3]; at Prothrombin [4]; in [5]; in [6]) was below 3.00 in each case.
For `CC(C)C[C@@H]1NC(=O)[C@H](Cc2ccc(O)cc2)NC(=O)[C@H](CCCNC(=N)N)NC(=O)[C@H](CO)NC(=O)[C@H](Cc2ccc(O)cc2)NC(=O)[C@H](C)NC(=O)[C@@H]2CCCN2C(=O)[C@@H](N)CSSC[C@@H](C(=O)O)NC(=O)[C@H](CC(=O)O)NC1=O` (H-CPAYSRYLDC-OH; disulfide 1-10), the negative logarithm of the Ki (pKi) (in assay [1]; in assay [2]; on Prothrombin [3]; on Prothrombin [4]; in assay [5]; in assay [6]) was below 3.00 throughout. The Activity came to 2 nM in assay [7] and 530 nM in assay [8].
In the case of `CC(C)C[C@@H]1NC(=O)[C@H](Cc2ccc(O)cc2)NC(=O)[C@H](CC2CCN(C(=N)N)CC2)NC(=O)[C@H](CO)NC(=O)[C@H](Cc2ccc(O)cc2)NC(=O)[C@H](C)NC(=O)[C@@H]2CCCN2C(=O)[C@@H](N)CSSC[C@@H](C(=O)O)NC(=O)[C@H](CC(=O)O)NC1=O` (H-CPAYS[Ala(1-amidino-4-piperidyl)]YLDC-OH; disulfide 1-10), the pKi (in assay [1]; in assay [2]; at Prothrombin [3]; on Prothrombin [4]; in assay [5]; in [6]) was below 3.00 each time.
For `CC(C)C[C@@H]1NC(=O)[C@H](C)NC(=O)[C@H](CC2CCN(C(=N)N)CC2)NC(=O)[C@H](Cc2ccccc2)NC(=O)[C@H](CCCNC(=N)N)NC(=O)[C@H](CCCCN)NC(=O)[C@@H]2CCCN2C(=O)[C@@H](N)CSSC[C@@H](C(=O)O)NC(=O)[C@H](Cc2ccccc2)NC1=O` (H-CPKRF[Ala(1-amidino-4-piperidyl)]ALFC-OH; disulfide 1-10), the negative logarithm of the Ki (pKi) was 7.66 on Plasma kallikrein [9]; 7.37 at Plasma kallikrein [10]; below 3.00 in assay [11]; below 3.00 in assay [12]; 4.85 on Serine protease 1; 4.90 on Plasminogen [13]. Also, the pKi is 5.47 at Plasminogen [14]; 4.92 at Coagulation factor XI; 6.42 on Kallikrein-1; below 3.00 in [1]; below 3.00 in [2]; below 3.00 on Prothrombin [3]. Further, the pKi (on Prothrombin [4]; in assay [5]; in assay [6]) was below 3.00 throughout.
